What was measured:
Caspase-3 = target: T1, Caspase-3 (Homo sapiens, UniProt P42574); assay: Inhibition of Caspase 3
T1 sequence (P42574 whole entry): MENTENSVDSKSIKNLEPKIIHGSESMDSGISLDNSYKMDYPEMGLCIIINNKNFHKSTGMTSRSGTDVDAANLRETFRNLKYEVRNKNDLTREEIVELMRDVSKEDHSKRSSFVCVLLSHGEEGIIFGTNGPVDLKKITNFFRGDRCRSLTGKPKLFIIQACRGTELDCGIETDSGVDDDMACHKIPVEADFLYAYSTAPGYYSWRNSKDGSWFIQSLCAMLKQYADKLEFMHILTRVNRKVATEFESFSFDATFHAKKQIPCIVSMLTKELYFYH
Method in brief: (§1)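 Isolated enzymes (ICE, caspase-3, caspase-8) were assayed with fluorogenic substrates following the supplier's kit protocol. Cleavage was followed for 30 min at 37 °C by fluorescence (excitation 390 nm, emission 460 nm). IC50 was calculated as [I]/((Vo/Vi) − 1) from the initial velocities with (Vi) and without (Vo) inhibitor.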

Caspase-1 = target: T2, Caspase-1 (Homo sapiens, UniProt P29466); assay: Inhibition of ICE; method in brief: as §1
T2 sequence (P29466 whole entry): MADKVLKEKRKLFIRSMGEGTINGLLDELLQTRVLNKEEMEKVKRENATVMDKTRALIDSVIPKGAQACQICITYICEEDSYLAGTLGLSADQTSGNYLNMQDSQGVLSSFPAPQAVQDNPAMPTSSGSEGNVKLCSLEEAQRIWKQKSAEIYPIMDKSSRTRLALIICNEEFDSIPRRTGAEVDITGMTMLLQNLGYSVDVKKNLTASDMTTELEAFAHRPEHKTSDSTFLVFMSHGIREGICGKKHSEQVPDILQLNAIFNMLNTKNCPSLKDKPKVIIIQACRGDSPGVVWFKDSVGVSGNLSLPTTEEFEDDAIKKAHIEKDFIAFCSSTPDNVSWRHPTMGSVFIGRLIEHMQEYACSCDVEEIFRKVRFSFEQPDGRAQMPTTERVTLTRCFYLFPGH

Homo sapiens = species on record: Homo sapiens; assay: Selectivity for ICE over Caspase 8
Caspase-8 = Caspase-8 (Homo sapiens, UniProt Q14790); assay: Inhibition of Caspase 8; method in brief: as §1
Sequence of Caspase-8 (Q14790 217-374 limits assumed): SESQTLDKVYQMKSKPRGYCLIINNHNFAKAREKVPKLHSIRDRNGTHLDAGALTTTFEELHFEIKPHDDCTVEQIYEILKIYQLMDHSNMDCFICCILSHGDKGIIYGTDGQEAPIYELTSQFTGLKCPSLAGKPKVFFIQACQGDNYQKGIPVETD
Sequence of Caspase-8 (Q14790 385-479 limits assumed): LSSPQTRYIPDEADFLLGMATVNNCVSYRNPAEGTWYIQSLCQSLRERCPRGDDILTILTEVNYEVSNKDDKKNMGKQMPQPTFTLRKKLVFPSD

THP-1 = assay: Inhibition of LPS-induced ILbeta1 release in human THP1 cells; assay type: functional, cell-based
Method in brief: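 Human monocytic THP-1 cells (2 × 10⁶/ml, RPMI 1640) were preincubated 15 min with or without compound added as DMSO solutions, with test concentrations starting at 1 nM. Cells were then stimulated with LPS for 4 h and centrifuged. Inhibition of IL-1β production was measured.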

`O=C(CN1CCS(=O)(=O)C[C@H](NC(=O)c2nccc3ccccc23)C1=O)N[C@H]1CC(=O)OC1O` (some centres undefined) was tested, and the IC50 (Caspase-3) was over 10 µM, the IC50 (Caspase-1) was 130 nM and the Selectivity ratio (Homo sapiens) was over 100. The IC50 (Caspase-8) was 5 µM and the IC50 (THP-1) was 1400 nM.

`CCO[C@@H]1OC(=O)C[C@@H]1NC(=O)[C@@H]1CCCN2C(=O)CC[C@H](NC(=O)c3nccc4ccccc34)C(=O)N12` [PRALNACASAN] showed an IC50 (Caspase-3) of 1.3 µM and an IC50 (THP-1) of 190 nM.

Work on `O=C(CN1CCSC[C@H](NC(=O)c2cccc(C(F)(F)F)c2)C1=O)N[C@H]1CC(=O)OC1O` (some centres undefined) yielded an IC50 (Caspase-3) of over 10 µM, an IC50 (Caspase-1) of 150 nM and a Selectivity ratio (Homo sapiens) of over 100. For the same compound, the IC50 (Caspase-8) was over 10 µM and the IC50 (THP-1) was 1000 nM.

For `O=C(CN1CCSC[C@H](NC(=O)c2ccccc2)C1=O)N[C@H]1CC(=O)OC1O` (some centres undefined), the IC50 (Caspase-3) was over 10 µM, the IC50 (Caspase-1) was 350 nM and the Selectivity ratio (Homo sapiens) was over 100. For the same compound, the IC50 (Caspase-8) was 5.2 µM and the IC50 (THP-1) was 1700 nM.

Compound `O=C(CN1CCSC[C@H](NC(=O)c2nccc3ccccc23)C1=O)N[C@H]1CC(=O)OC1O` (some centres undefined) has an IC50 (Caspase-3) of over 10 µM, an IC50 (Caspase-1) of 70 nM and a Selectivity ratio (Homo sapiens) of over 100. The IC50 (Caspase-8) was 7 µM and the IC50 (THP-1) was 730 nM.

For `O=C(CN1CCS(=O)(=O)C[C@H](NC(=O)c2cccc(C(F)(F)F)c2)C1=O)N[C@H]1CC(=O)OC1O` (some centres undefined), the Selectivity ratio (Homo sapiens) was over 100 and the IC50 (THP-1) was 3400 nM.

Compound `O=C(CN1CCS(=O)(=O)C[C@H](NC(=O)c2ccc3ccccc3c2)C1=O)N[C@H]1CC(=O)OC1O` (some centres undefined) has an IC50 (Caspase-3) of over 10 µM, an IC50 (Caspase-1) of 150 nM and a Selectivity ratio (Homo sapiens) of over 100. For the same compound, the IC50 (Caspase-8) was over 10 µM and the IC50 (THP-1) was 1100 nM.

Work on `O=C(CN1CCSC[C@H](NC(=O)c2cc3ccccc3s2)C1=O)N[C@H]1CC(=O)OC1O` (some centres undefined) yielded an IC50 (Caspase-3) of over 10 µM, an IC50 (Caspase-1) of 80 nM and a Selectivity ratio (Homo sapiens) of over 100. The IC50 (Caspase-8) was 9.5 µM and the IC50 (THP-1) was 640 nM.

In the case of `O=C(CN1CCS(=O)(=O)C[C@H](NC(=O)c2cc3ccccc3s2)C1=O)N[C@H]1CC(=O)OC1O` (some centres undefined), the IC50 (Caspase-3) is reported as over 10 µM, the IC50 (Caspase-1) is reported as 320 nM and the Selectivity ratio (Homo sapiens) is reported as over 100. The IC50 (Caspase-8) was 8.5 µM and the IC50 (THP-1) was 1700 nM.

In the case of `O=C(CN1CCSC[C@H](NC(=O)c2ccc3ccccc3c2)C1=O)N[C@H]1CC(=O)OC1O` (some centres undefined), the IC50 (Caspase-3) is reported as over 10 µM, the IC50 (Caspase-1) is reported as 30 nM and the Selectivity ratio (Homo sapiens) is reported as over 100. It also gave an IC50 (Caspase-8) of 9.4 µM and an IC50 (THP-1) of 480 nM.

Work on `O=C(CN1CCS(=O)(=O)C[C@H](NC(=O)c2ccccc2)C1=O)N[C@H]1CC(=O)OC1O` (some centres undefined) yielded an IC50 (Caspase-3) of over 10 µM, an IC50 (Caspase-1) of 2300 nM and a Selectivity ratio (Homo sapiens) of over 100. The IC50 (Caspase-8) was over 10 µM and the IC50 (THP-1) was 3200 nM.
